Columns and labels:
[1] = molecular target: Cytochrome P450 3A4 (Homo sapiens, UniProt P08684); assay: Inhibition of human CYP3A4; format: ADME
[2] = molecular target: Cytochrome P450 2D6 (Homo sapiens, UniProt P10635); assay: Inhibition of recombinant human CYP2D6 expressed in insect cells microsomes using AMMC as substrate preincubated for 30 mins followed by NADP addition and measured after 45 mins by fluorescence analysis; format: ADME
[3] = molecular target: T1, C-X-C chemokine receptor type 4 (Homo sapiens, UniProt P61073); assay: Agonist activity at CXCR4 in human CCRF-CEM cells assessed as induction of calcium release incubated for 25 mins by calcium flux assay; format: functional, cell-based
Summary of the method: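 CCRF-CEM T lymphoblasts (endogenous CXCR4) in HBSS/20 mM HEPES/0.1% fatty-acid-free BSA, 40,000 cells/well, dye-loaded 30 min at 37°C, then 15 min at room temperature. Compounds added at final 25,000–0.423 nM (0.5% DMSO) and calcium flux read by FDSS for 90 s.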

[4] = Permeability of compound at pH 7.4 by PAMPA; format: ADME; conditions: read-out: permeability
Summary of the method: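 Compound from 10 mM DMSO stock diluted 1:100 to 100 µM (1% DMSO) in pH 7.4 or pH 5.5 donor buffer, then filtered. Lipid-coated filter membrane with pH 7.4 acceptor buffer; incubated 4 h at room temperature. UV plate reading gives Pc. Duplicates in two independent experiments unless noted.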

[5] = Metabolic stability in human liver microsomes assessed as parent compound remaining after 10 mins by LC-MS/MS analysis; format: ADME, microsome; conditions: read-out: Stability
Summary of the method: (§1)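 Compound depletion measured by LC/MS/MS after 10 min at 37 °C in liver microsome preparations (CYP450 and other NADP-dependent enzymes). Values are % of compound remaining; duplicates in a single experiment.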

[6] = molecular target: Muscarinic acetylcholine receptor; assay: Antagonist activity at mAChR in human CCRF-CEM cells assessed as inhibition of acetylcholine-induced calcium release preincubated for 25 mins followed by acetylcholine stimulation and measured for 90 secs by calcium flux assay; format: functional, cell-based
Summary of the method: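 Endogenous muscarinic receptors in CCRF-CEM cells (HBSS/HEPES/BSA buffer, 40,000 cells/well, dye-loaded 30 min at 37°C). Calcium flux recorded 90 s by FDSS. IC50 by 4-parameter logistic fit against an internal control compound; duplicate wells, single experiment.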

[7] = molecular target: T1, C-X-C chemokine receptor type 4; assay: Antagonist activity at CXCR4 in human CCRF-CEM cells assessed as inhibition of SDF-1alpha-induced calcium release preincubated for 25 mins followed by SDF-1alpha stimulation and measured for 90 secs by calcium flux assay; format: functional, cell-based
[8] = Metabolic stability in mouse liver microsomes assessed as parent compound remaining after 10 mins by LC-MS/MS analysis; format: ADME, microsome; conditions: read-out: Stability; summary of the method: as §1

Chain of Cytochrome P450 2D6 (P10635 whole entry): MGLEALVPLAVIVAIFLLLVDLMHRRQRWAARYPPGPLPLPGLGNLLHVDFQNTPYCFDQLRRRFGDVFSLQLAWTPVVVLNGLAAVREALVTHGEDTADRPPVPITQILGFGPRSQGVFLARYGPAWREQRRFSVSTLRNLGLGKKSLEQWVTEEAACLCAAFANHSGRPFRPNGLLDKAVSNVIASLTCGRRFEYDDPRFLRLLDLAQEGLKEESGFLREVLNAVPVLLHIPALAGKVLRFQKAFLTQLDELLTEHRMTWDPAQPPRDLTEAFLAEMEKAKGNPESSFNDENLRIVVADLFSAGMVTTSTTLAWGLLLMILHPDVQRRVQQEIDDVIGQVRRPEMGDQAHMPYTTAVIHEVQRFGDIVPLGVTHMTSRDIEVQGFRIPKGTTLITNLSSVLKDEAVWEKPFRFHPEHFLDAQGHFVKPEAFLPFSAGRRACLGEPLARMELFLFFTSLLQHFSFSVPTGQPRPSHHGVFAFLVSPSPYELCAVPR
T1 sequence (P61073 whole entry): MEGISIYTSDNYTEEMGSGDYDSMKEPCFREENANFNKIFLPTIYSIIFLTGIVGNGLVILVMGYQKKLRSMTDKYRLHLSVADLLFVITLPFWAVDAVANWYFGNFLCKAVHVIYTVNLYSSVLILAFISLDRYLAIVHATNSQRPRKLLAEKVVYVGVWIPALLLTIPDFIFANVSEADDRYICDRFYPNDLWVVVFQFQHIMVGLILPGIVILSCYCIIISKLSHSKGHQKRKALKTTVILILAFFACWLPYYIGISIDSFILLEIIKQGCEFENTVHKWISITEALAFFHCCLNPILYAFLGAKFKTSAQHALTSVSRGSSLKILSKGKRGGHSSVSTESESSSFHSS
Chain of Cytochrome P450 3A4 (P08684 whole entry): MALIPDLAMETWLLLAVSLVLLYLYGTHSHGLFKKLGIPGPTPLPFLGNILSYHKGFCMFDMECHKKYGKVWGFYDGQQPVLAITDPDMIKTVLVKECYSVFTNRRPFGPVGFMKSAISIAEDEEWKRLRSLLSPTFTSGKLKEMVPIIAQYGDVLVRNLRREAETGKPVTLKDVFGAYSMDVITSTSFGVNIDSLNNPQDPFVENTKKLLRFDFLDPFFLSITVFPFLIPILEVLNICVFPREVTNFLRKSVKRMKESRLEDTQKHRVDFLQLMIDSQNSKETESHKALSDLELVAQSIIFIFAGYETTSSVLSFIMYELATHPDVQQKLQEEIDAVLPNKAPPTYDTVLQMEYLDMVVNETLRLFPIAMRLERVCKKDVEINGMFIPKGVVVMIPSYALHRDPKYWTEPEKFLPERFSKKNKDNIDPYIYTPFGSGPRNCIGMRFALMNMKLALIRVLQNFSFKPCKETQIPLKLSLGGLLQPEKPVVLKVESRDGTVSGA

Compound: CC(C)N1CCN(c2cccc3c2C[C@H](CN(C)[C@H]2CCCc4cccnc42)NC3)CC1
- IC50 [1]: > 20 µM
- IC50 [2]: 8.13 µM
- EC50 [3]: > 30 µM
- Papp [4]: 14.3 ×10⁻⁶ cm/s
- remaining at 10 min [5]: 56.6%
- IC50 [6]: > 16.7 µM
- IC50 [7]: 0.0169 µM
- remaining at 10 min [8]: 15.1%

Compound: C[C@@H]1CN(c2cccc3c2C[C@H](CN(C)[C@H]2CCCc4cccnc42)NC3)C[C@H](C)N1
- IC50 [1]: > 20 µM
- IC50 [2]: > 20 µM
- EC50 [3]: > 30 µM
- Papp [4]: 3.9 ×10⁻⁶ cm/s
- remaining at 10 min [5]: 100%
- IC50 [6]: > 33.3 µM
- IC50 [7]: 0.061 µM
- remaining at 10 min [8]: 85.6%

Compound: CN(C[C@H]1Cc2c(cccc2N2CCN3CCC[C@H]3C2)CN1)[C@H]1CCCc2cccnc21
- IC50 [1]: > 20 µM
- IC50 [2]: > 20 µM
- EC50 [3]: > 30 µM
- Papp [4]: 16.7 ×10⁻⁶ cm/s
- remaining at 10 min [5]: 36.6%
- IC50 [6]: > 16.7 µM
- remaining at 10 min [8]: 40.1%

Compound: FC1(F)CCC(CN(C[C@H]2Cc3c(cccc3N3CCNCC3)CN2)[C@H]2CCCc3cccnc32)CC1
- IC50 [1]: 5.62 µM
- IC50 [2]: 8.45 µM
- EC50 [3]: > 30 µM
- remaining at 10 min [5]: 68.6%
- IC50 [6]: > 33.3 µM
- remaining at 10 min [8]: 76.6%

Compound: C[C@@H]1CN(c2cccc3c2C[C@H](CN(C)[C@H]2CCCc4cccnc42)NC3)C[C@H](C)N1C
- IC50 [1]: > 20 µM
- IC50 [2]: > 20 µM
- EC50 [3]: > 30 µM
- Papp [4]: 14.2 ×10⁻⁶ cm/s
- remaining at 10 min [5]: 24.6%
- IC50 [6]: 15.1 µM
- remaining at 10 min [8]: 39.6%

Compound: COCCN(C[C@H]1Cc2c(cccc2N2CCNCC2)CN1)[C@H]1CCCc2cccnc21
- IC50 [1]: > 20 µM
- IC50 [2]: 14.2 µM
- EC50 [3]: > 30 µM
- Papp [4]: 0.1 ×10⁻⁶ cm/s
- remaining at 10 min [5]: 90.3%
- IC50 [6]: 5.6 µM
- IC50 [7]: 0.154 µM
- remaining at 10 min [8]: 83.7%

Compound: CC(C)N(C[C@H]1Cc2c(cccc2N2CCNCC2)CN1)[C@H]1CCCc2cccnc21
- IC50 [1]: > 20 µM
- IC50 [2]: > 20 µM
- EC50 [3]: > 30 µM
- Papp [4]: 1.6 ×10⁻⁶ cm/s
- remaining at 10 min [5]: 75%
- IC50 [6]: 8.34 µM
- IC50 [7]: 0.364 µM
- remaining at 10 min [8]: 91%

Compound: CN(C[C@H]1Cc2c(cccc2N2CCNC(C)(C)C2)CN1)[C@H]1CCCc2cccnc21
- IC50 [1]: > 20 µM
- IC50 [2]: > 20 µM
- EC50 [3]: > 30 µM
- remaining at 10 min [5]: 100%
- IC50 [6]: 17.9 µM
- remaining at 10 min [8]: 44%

Compound: Cc1ccc(CN(C)C[C@H]2Cc3c(cccc3N3CCNCC3)CN2)nc1
- IC50 [1]: > 20 µM
- IC50 [2]: 100 µM
- EC50 [3]: > 30 µM
- Papp [4]: 22.5 ×10⁻⁶ cm/s
- remaining at 10 min [5]: 76.8%
- IC50 [6]: 9.56 µM

Compound: CN(C[C@H]1Cc2c(cccc2N2C[C@H]3C[C@@H]2CN3)CN1)[C@H]1CCCc2cccnc21
- IC50 [1]: > 20 µM
- IC50 [2]: > 20 µM
- EC50 [3]: > 30 µM
- remaining at 10 min [5]: 100%
- IC50 [6]: > 16.7 µM
- remaining at 10 min [8]: 95.9%

Compound: CN1CCN(c2cccc3c2C[C@H](CN(C)[C@H]2CCCc4cccnc42)N(C)C3)CC1
- IC50 [1]: > 20 µM
- IC50 [2]: > 20 µM
- EC50 [3]: > 30 µM
- Papp [4]: 36.4 ×10⁻⁶ cm/s
- remaining at 10 min [5]: 83.3%
- IC50 [6]: > 16.7 µM
- IC50 [7]: 0.171 µM
- remaining at 10 min [8]: 41.7%

Compound: CN(C[C@H]1Cc2c(cccc2N2CCN(C3COC3)CC2)CN1)[C@H]1CCCc2cccnc21
- IC50 [1]: > 20 µM
- IC50 [2]: > 20 µM
- EC50 [3]: > 30 µM
- Papp [4]: 72.5 ×10⁻⁶ cm/s
- remaining at 10 min [5]: 83.1%
- IC50 [6]: > 16.7 µM
- remaining at 10 min [8]: 50.8%

Compound: CN1Cc2cccc(N3CCNCC3)c2C[C@@H]1CN(C)[C@H]1CCCc2cccnc21
- IC50 [1]: > 20 µM
- IC50 [2]: > 20 µM
- EC50 [3]: > 30 µM
- Papp [4]: 0.3 ×10⁻⁶ cm/s
- remaining at 10 min [5]: 100%
- IC50 [6]: 26.3 µM
- remaining at 10 min [8]: 100%

Compound: Cc1cccnc1CN(C)C[C@H]1Cc2c(cccc2N2CCNCC2)CN1
- IC50 [1]: 1.42 µM
- IC50 [2]: 100 µM
- EC50 [3]: > 30 µM
- Papp [4]: 19.3 ×10⁻⁶ cm/s
- remaining at 10 min [5]: 69.2%
- IC50 [6]: 11.1 µM

Compound: c1cnc2c(c1)CCC[C@@H]2N(CC1CC1)C[C@H]1Cc2c(cccc2N2CCNCC2)CN1
- IC50 [1]: > 20 µM
- IC50 [2]: 8.57 µM
- EC50 [3]: > 30 µM
- Papp [4]: 8.7 ×10⁻⁶ cm/s
- remaining at 10 min [5]: 82.1%
- IC50 [6]: 21.6 µM
- remaining at 10 min [8]: 88.3%

Source: ChEMBL document CHEMBL4152343, “Design, Synthesis, and Pharmacological Evaluation of Second-Generation Tetrahydroisoquinoline-Based CXCR4 Antagonists with Favorable ADME Properties” (J Med Chem, 2018)
